Experiment [1] can be described thus: Her2 expression decrease, cell viability multiplex – SKBR3 breast tumor cells, AlphaScreen, ATP viability, primary screen (AID 461;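 active = Her2 level under about 52% in both replicate screens, with viability over 70% of control, limit read from the data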;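 as to Her2 level: lower value means less Her2 protein in the cells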;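 as to viability: percent of carrier control wells set as 100% viability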). The settings on record: SKBR3 Her2 protein level, 18-24 h, measured here: SKBR3 viability, ATP luminescence, at 10 µM. (In Alpha technology, singlet oxygen from a donor bead excites a nearby acceptor bead.)
Experiment [2] addresses Receptor tyrosine-protein kinase erbB-2 (Homo sapiens) (UniProt P04626). Described as above. The settings on record: 18-24 h, at 10 µM, stronger effect = lower value.
Experiment [3] in a line: reduced viability of SK-BR-3 breast cancer cells – cell-based, 24 h, human, pilot screen (AID 572;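 active = viability at or below 10% of carrier control in both of two separate runs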;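 also: compound exposure lasted between 18 and 24 h rather than exactly 24 h; 100% = carrier-treated control wells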). The settings on record: SK-BR-3 viability, CellTiter-Glo luminescence, at 10 µM, stronger effect = lower value. In general terms: In ATP-based viability assays light output follows the ATP content of the culture.
A short description of experiment [4]: HUVEC growth inhibition – cell-based, human, primary screen (AID 575;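 active = viability at or below 30% in both replicate assays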;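 also: 100% = median of untreated cell wells with 0.1% DMSO on each plate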). The settings on record: HUVEC proliferation, CellTiter-Glo luminescence, 72 h; at 10 µM; stronger effect = lower value. The method in brief: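 Assay system: Primary human umbilical vein endothelial cells | Quantity: 1250 cells per well | Medium: Supplemented EBM, 2% fetal bovine serum | Detection: CellTiter-Glo luminescence measuring cellular ATP | Read-out: % viability vs DMSO wells | Plate: Collagen-coated 384-well format | Times: 72 h exposure, 37 °C, 5% CO2, 30 min RT equilibration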

A short description of experiment [5]: H69AR cell proliferation blockers – human, duplicate replicates, primary screen (AID 580;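 active = viability at or under a set limit in both replicates, limit being median viability minus 3 SD, cut at about 48% in these data, passing the limit was not always enough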;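 also: 100% = mean luminescence of untreated wells and 0% = no signal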). The settings on record: H69AR lung tumor cells viability, ATP luminescence, 72 h; at 10 µM; stronger effect = lower value.
The nature of experiment [6]: MRP1 drug-resistance reversers in H69AR cells – cell-based, doxorubicin co-treatment, pilot screen (AID 601). The settings on record: CellTiter-Glo, 72 h, at 10 µM; for differential viability (reversal): stronger effect = higher value.
Experiment [7] can be described thus: yeast transport mutant growth inhibition pilot in 384-well plates, post-Golgi transport modulator project (AID 636; in the data active = inhibition above about 31%). The settings on record: absorbance 615 nm, about 18 h, stronger effect = higher value.
A short description of experiment [8]: growth suppression of yeast trafficking mutant, preliminary HTS, modulators of trafficking downstream of Golgi apparatus project, 1536-format plate, OD 615 nm (AID 637; in the data active = inhibition above about 30%). The settings on record: yeast transport mutant growth, absorbance 615 nm, 18 h; stronger effect = higher value.
Setting [9] is: H69AR cells + 2 uM doxorubicin, measured here: viability with 2 uM doxorubicin, stronger effect = lower value.
Setting [10] is: H69AR cells, compound alone cytotoxicity.

Active and inactive are the calls of the source.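 The calls were made as follows, unless noted: active = viability loss from added drug above about 55%, and viability with drug at most 40%, in both replicates (limit read from the data, passing the limit was not always enough); inconclusive = both conditions met in only one replicate; inactive = neither replicate meets both conditions.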

Sequence of Receptor tyrosine-protein kinase erbB-2 (Homo sapiens) (P04626 whole entry, looked up): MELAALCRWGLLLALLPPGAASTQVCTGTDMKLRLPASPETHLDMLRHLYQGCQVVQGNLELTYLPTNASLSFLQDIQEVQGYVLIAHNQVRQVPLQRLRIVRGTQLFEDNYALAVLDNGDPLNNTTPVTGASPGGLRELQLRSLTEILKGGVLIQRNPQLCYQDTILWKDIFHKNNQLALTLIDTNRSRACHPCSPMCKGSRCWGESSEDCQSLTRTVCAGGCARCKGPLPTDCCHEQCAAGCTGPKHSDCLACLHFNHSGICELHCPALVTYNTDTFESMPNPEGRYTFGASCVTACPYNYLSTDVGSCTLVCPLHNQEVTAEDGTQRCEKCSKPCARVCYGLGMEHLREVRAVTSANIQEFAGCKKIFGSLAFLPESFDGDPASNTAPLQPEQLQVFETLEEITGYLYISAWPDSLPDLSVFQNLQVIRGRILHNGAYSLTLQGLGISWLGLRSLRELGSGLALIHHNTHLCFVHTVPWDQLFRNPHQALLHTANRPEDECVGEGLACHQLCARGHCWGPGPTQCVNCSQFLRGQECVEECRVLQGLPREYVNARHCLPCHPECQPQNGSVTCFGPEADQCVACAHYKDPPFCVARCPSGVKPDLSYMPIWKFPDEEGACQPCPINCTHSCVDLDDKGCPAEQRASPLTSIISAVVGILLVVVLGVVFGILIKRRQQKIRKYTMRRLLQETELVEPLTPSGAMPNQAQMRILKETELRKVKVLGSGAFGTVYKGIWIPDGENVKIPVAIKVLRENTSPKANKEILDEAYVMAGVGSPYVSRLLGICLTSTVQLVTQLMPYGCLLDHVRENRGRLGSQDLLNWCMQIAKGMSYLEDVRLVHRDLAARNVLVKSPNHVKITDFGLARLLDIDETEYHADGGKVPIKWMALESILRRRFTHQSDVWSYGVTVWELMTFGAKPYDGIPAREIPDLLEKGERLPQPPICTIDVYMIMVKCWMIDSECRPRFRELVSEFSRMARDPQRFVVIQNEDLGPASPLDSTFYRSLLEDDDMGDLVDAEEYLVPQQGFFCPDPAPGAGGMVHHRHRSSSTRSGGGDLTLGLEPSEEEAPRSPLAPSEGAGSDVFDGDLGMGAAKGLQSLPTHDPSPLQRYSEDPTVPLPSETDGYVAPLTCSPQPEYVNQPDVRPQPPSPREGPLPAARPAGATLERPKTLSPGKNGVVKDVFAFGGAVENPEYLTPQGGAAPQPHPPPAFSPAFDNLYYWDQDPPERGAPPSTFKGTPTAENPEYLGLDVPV

By viability is commonly meant a read-out of living cells in per cent, often relative to untreated cells. As usually defined, the inhibition is the drop in the measured response relative to a control, in per cent. Regarding `CCc1nc(NCCCN2CCOCC2)c2oc3ccccc3c2n1`, the viability in experiment [1] is 88%; in experiment [3], 88% (inactive); in experiment [4], 80.3% (inactive); in experiment [5], 89.1% (inactive); in experiment [6] (setting [9]), 88.2%; in experiment [6] (setting [10]), 89.1%. The Her2 level in experiment [2] was 95% (inactive). Moreover, the differential viability (reversal) in experiment [6] (H69AR cells + 2 uM doxorubicin) was 0.87% (inactive). Further, the inhibition in experiment [7] was -0.13% (inactive); in experiment [8] it was 0.81% (inactive).

`c1ccc(-c2nnc(CN3CCC4(CC3)OCCO4)o2)cc1`: the viability was 110% in experiment [1]; 110% (inactive) in experiment [3]; 96.9% (inactive) in experiment [4]; 98.7% (inactive) in experiment [5]; 90.2% in experiment [6] (setting [9]); 98.7% in experiment [6] (setting [10]). Also, the Her2 level in experiment [2] was 91.5% (inactive). Moreover, in experiment [6] (H69AR cells + 2 uM doxorubicin), the differential viability (reversal) was 8.52% (inactive). Also, the inhibition in experiment [7] is -0.79% (inactive); in experiment [8], 14.5% (inactive).

As to `CCS(=O)(=O)c1nc2ccccc2n1CC(=O)N1CCCCC1`, the viability in experiment [1] is 88.5%; in experiment [3], 88.5% (inactive); in experiment [4], 96.7% (inactive); in experiment [5] it was 80.4% (inactive); in experiment [6] (setting [9]), 76.8%; in experiment [6] (setting [10]) it was 80.4%. Besides, the Her2 level in experiment [2] was 82.5% (inactive). For the same molecule, in experiment [6] (H69AR cells + 2 uM doxorubicin), the differential viability (reversal) is 3.6% (inactive). Further, the figures for the inhibition in experiment [7] and in experiment [8] were -3.42% (inactive) and 0.79% (inactive), respectively.

Turning to `COC(=O)[C@@H](NC(=O)NCc1ccccc1Cl)C(C)C`, the viability in experiment [1] was 95%; in experiment [3], 95% (inactive); in experiment [4], 84.9% (inactive); in experiment [5], 94.4% (inactive); in experiment [6] (setting [9]), 95.9%; in experiment [6] (setting [10]) it was 94.4%. Also, in experiment [2], the Her2 level was 123% (inactive). Moreover, the differential viability (reversal) in experiment [6] (H69AR cells + 2 uM doxorubicin) was -1.47% (inactive). Further, the inhibition in experiment [7] is -1.17% (inactive); in experiment [8], -9.5% (inactive).

On to `CCN(CC)S(=O)(=O)c1ccc2c(c1)c(=O)c(C(=O)NCCOC)cn2C`, for which the viability in experiment [1] was 88.5%; in experiment [3], 88.5% (inactive); in experiment [4] it was 101% (inactive); in experiment [5] it was 83.1% (inactive); in experiment [6] (setting [9]), 95.6%; in experiment [6] (setting [10]), 83.1%. For the same molecule, the Her2 level in experiment [2] was 99.5% (inactive). Besides, the differential viability (reversal) in experiment [6] (H69AR cells + 2 uM doxorubicin) is -12.5% (inactive). Moreover, the results for the inhibition in experiment [7] and in experiment [8] were -5.95% (inactive) and -5.5% (inactive), respectively.

As to `Cc1occc1-c1nnc(SCC(=O)NCC2CCCO2)n1C` (stereo not given), the viability was 86% in experiment [1]; 86% (inactive) in experiment [3]; 92.2% (inactive) in experiment [4]; 96.6% (inactive) in experiment [5]; 94% in experiment [6] (setting [9]); 96.6% in experiment [6] (setting [10]). Also, in experiment [2], the Her2 level is 96.5% (inactive). Also, the differential viability (reversal) in experiment [6] (H69AR cells + 2 uM doxorubicin) is 2.64% (inactive). For the same molecule, the inhibition is -4.93% (inactive) in experiment [7] and 18.7% (inactive) in experiment [8].

Turning to `CCS(=O)(=O)N1CCC(C(=O)NCCc2ccc(C)cc2)CC1`, the viability in experiment [1] is 99%; in experiment [3] it was 99% (inactive); in experiment [4] it was 100% (inactive); in experiment [5] it was 89.3% (inactive); in experiment [6] (setting [9]) it was 81.9%; in experiment [6] (setting [10]) it was 89.3%. Moreover, the Her2 level in experiment [2] is 106% (inactive). In experiment [6] (H69AR cells + 2 uM doxorubicin), the differential viability (reversal) was 7.41% (inactive). Moreover, the inhibition in experiment [7] is -2.6% (inactive); in experiment [8], -9.68% (inactive).

In the case of `Cc1cccc(OCC(=O)N(Cc2cccs2)C2CCS(=O)(=O)C2)c1C` (stereo not given), the viability in experiment [1] was 96.5%; in experiment [3], 96.5% (inactive); in experiment [4] it was 72.8% (inactive); in experiment [5], 94.6% (inactive); in experiment [6] (setting [9]), 91.4%; in experiment [6] (setting [10]), 94.6%. Besides, the Her2 level in experiment [2] was 83.5% (inactive). In addition, the differential viability (reversal) in experiment [6] (H69AR cells + 2 uM doxorubicin) was 3.22% (inactive). The inhibition in experiment [7] is -6.35% (inactive); in experiment [8], 3.02% (inactive).

Turning to `Cc1cc(N2C(=O)C3C4C=CC(C4)C3C2=O)ccc1Br` (stereo not given), the viability in experiment [1] is 107%; in experiment [3], 107% (inactive); in experiment [4] it was 87.8% (inactive); in experiment [5] it was 101% (inactive); in experiment [6] (setting [9]), 89.3%; in experiment [6] (setting [10]), 101%. Besides, the Her2 level in experiment [2] is 99.5% (inactive). For the same molecule, the differential viability (reversal) in experiment [6] (H69AR cells + 2 uM doxorubicin) is 11.6% (inactive). For the same molecule, the inhibition was -6.58% (inactive) in experiment [7] and -5.4% (inactive) in experiment [8].

In the case of `O=C(CCNC(=O)Cn1ccc2ccccc2c1=O)NCCN1CCc2ccccc2C1`, the viability was 118% in experiment [1]; 118% (inactive) in experiment [3]; 87.3% (inactive) in experiment [4]; 91.8% (inactive) in experiment [5]; 91% in experiment [6] (setting [9]); 91.8% in experiment [6] (setting [10]). Besides, in experiment [2], the Her2 level was 98% (inactive). Further, in experiment [6] (H69AR cells + 2 uM doxorubicin), the differential viability (reversal) was 0.755% (inactive). The inhibition is -7.63% (inactive) in experiment [7] and -8.18% (inactive) in experiment [8].

On to `COC(=O)CC1SCCNC1=O` (stereo not given), for which the viability in experiment [1] was 92%; in experiment [3] it was 92% (inactive); in experiment [4] it was 103% (inactive); in experiment [5] it was 95.6% (inactive); in experiment [6] (setting [9]), 90.6%; in experiment [6] (setting [10]), 95.6%. Besides, the Her2 level in experiment [2] was 94% (inactive). Besides, the differential viability (reversal) in experiment [6] (H69AR cells + 2 uM doxorubicin) was 5.06% (inactive). Moreover, the inhibition in experiment [7] is 5.87% (inactive); in experiment [8], 23.7% (inactive).

In the case of `CCOC(=O)CNC(=O)C(Cc1ccccc1)NS(=O)(=O)c1ccc2c(c1)CCC(=O)N2` (stereo not given), the viability is 101% in experiment [1]; 101% (inactive) in experiment [3]; 92.8% (inactive) in experiment [4]; 90.7% (inactive) in experiment [5]; 91.7% in experiment [6] (setting [9]); 90.7% in experiment [6] (setting [10]). For the same molecule, the Her2 level in experiment [2] was 114% (inactive). Further, the differential viability (reversal) in experiment [6] (H69AR cells + 2 uM doxorubicin) is -0.925% (inactive). The inhibition in experiment [7] was 1.84% (inactive); in experiment [8], -5.64% (inactive).

As for `CN(C1CCS(=O)(=O)C1)S(=O)(=O)c1cccc2nsnc12` (stereo not given), the viability was 104% in experiment [1]; 104% (inactive) in experiment [3]; 107% (inactive) in experiment [4]; 107% (inactive) in experiment [5]; 100% in experiment [6] (setting [9]); 107% in experiment [6] (setting [10]). The Her2 level in experiment [2] was 100% (inactive). Moreover, the differential viability (reversal) in experiment [6] (H69AR cells + 2 uM doxorubicin) was 6.67% (inactive). Also, the inhibition in experiment [7] is -6.58% (inactive); in experiment [8], -2.7% (inactive).

Regarding `Cc1cc(C(=O)NCc2cccnc2)n(-c2ccccc2)n1`, the viability was 93.5% in experiment [1]; 93.5% (inactive) in experiment [3]; 102% (inactive) in experiment [4]; 107% (inactive) in experiment [5]; 92.9% in experiment [6] (setting [9]); 107% in experiment [6] (setting [10]). For the same molecule, the Her2 level in experiment [2] was 97% (inactive). In experiment [6] (H69AR cells + 2 uM doxorubicin), the differential viability (reversal) is 14.4% (inactive). For the same molecule, the figures for the inhibition in experiment [7] and in experiment [8] were -0.93% (inactive) and -6.07% (inactive), respectively.

Regarding `CCOC(=O)C1=C(c2ccccc2)NC(=O)NC1c1ccc(N(C)C)cc1` (stereo not given), the viability in experiment [1] is 85.5%; in experiment [3], 85.5% (inactive); in experiment [4], 106% (inactive); in experiment [5] it was 97.6% (inactive); in experiment [6] (setting [9]), 97%; in experiment [6] (setting [10]), 97.6%. The Her2 level in experiment [2] is 87% (inactive). Besides, the differential viability (reversal) in experiment [6] (H69AR cells + 2 uM doxorubicin) is 0.56% (inactive). Besides, the figures for the inhibition in experiment [7] and in experiment [8] were -2.08% (inactive) and 14.7% (inactive), respectively.

Turning to `CCNC(=O)C1CC(=O)N(Cc2ccc3c(c2)OCO3)C(=Nc2ccc(F)cc2)S1` (stereo not given), the viability in experiment [1] is 124%; in experiment [3], 124% (inactive); in experiment [4], 85.6% (inactive); in experiment [5], 82.6% (inactive); in experiment [6] (setting [9]) it was 87.8%; in experiment [6] (setting [10]) it was 82.6%. Also, the Her2 level in experiment [2] is 112% (inactive). For the same molecule, in experiment [6] (H69AR cells + 2 uM doxorubicin), the differential viability (reversal) is -5.16% (inactive). Also, the inhibition in experiment [7] was -6.58% (inactive); in experiment [8], -6.98% (inactive).

Source of the values: PubChem BioAssay.
